The results in this text go back to ChEMBL document CHEMBL4414663, “Pyrazole-4-Carboxamide (YW2065): A Therapeutic Candidate for Colorectal Cancer via Dual Activities of Wnt/β-Catenin Signaling Inhibition and AMP-Activated Protein Kinase (AMPK) Activation” (J Med Chem, 2019).

Series [1] has as its target Mitogen-activated protein kinase kinase kinase kinase 4 (Homo sapiens) (UniProt O95819). Nature of the series: Inhibition of MAP4K4 (unknown origin) at 1000 nM relative to control. In a few lines:
(§1)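 Single-concentration screen at 1000 nM against a 273-kinase panel, reported as percent inhibition.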

Series [2] can be described thus: Inhibition of Wnt/beta-Catenin signaling in human SW620 cells incubated for 24 hrs by TCF/LEF dual-luciferase reporter assay. The class given is cell-based. Particulars: SW-620, 24 h. In a few lines:
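SW480 or SW620 cells seeded at 200,000/well and transiently transfected 24 h later with TOPflash firefly luciferase plus pRLTK-Renilla using lipofectamine 2000. After 16 h the medium was replaced with compound at a range of concentrations, three replicates each. Dual firefly/Renilla luciferase read 24 h later.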

For series [3], the species on record is Homo sapiens. The series is described as follows: Inhibition of Wnt/beta-Catenin signaling in human SW620 cells assessed as reduction in S100A4 mRNA expression at 10 uM incubated for 24 hrs by real-time PCR analysis. The class given is cell-based. In a few lines: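 SW620 cells (RPMI 1640, 10% FBS) in 6-well plates, incubated 24 h, then treated with compound at several concentrations, three replicates each, for 24 h. Total RNA isolated with Trizol/phenol-chloroform; 2 µg reverse transcribed; Wnt target gene mRNA quantified by PCR.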

Series [4] can be described thus: AUC (0 to infinity) in C57BL/6J mouse at 5 mg/kg, po by UPLC-MS analysis. The arrangement: dose 5 mg/kg, time infinity, route oral. Particulars: in vivo. The class given is ADME, organism-based. A digest of the protocol: (§2)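 Male C57BL/6J mice, 2-3 months, 23-26 g. Single 5 mg/kg dose in 5% Kolliphor in saline, given iv (n=3) or by oral gavage (n=5). Tail-vein blood taken at 0.25, 0.5, 1, 4, 8 and 12 h and spun to plasma. Plasma analysed by LC-MS/MS on a triple quadrupole with a C18 column. Parameters from non-compartmental analysis.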

A short description of series [5]: Tmax in C57BL/6J mouse at 5 mg/kg, po by UPLC-MS analysis. The class given is ADME, organism-based. Particulars: in vivo. In a few lines: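 Male C57BL/6J mice, 2–3 months old, 23–26 g. Single 5 mg/kg dose in 5% Kolliphor in saline, IV (n = 3) or oral gavage (n = 5). Tail-vein blood taken at 0.25, 0.5, 1, 4, 8 and 12 h and centrifuged to plasma. Analysed by LC-MS/MS (QTRAP 4000, C18 column); parameters from non-compartmental analysis.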

A short description of series [6]: Toxicity in C57BL/6 mouse assessed as effect on total protein level at 100 mg/kg/day, ip for 21 days. The class given is organism-based. The note with it: in vivo, 504 h.
Series [7] concerns SW-620. The series is described as follows: Induction of apoptosis in human SW620 cells assessed as early apoptotic cells level at 10 uM incubated for 48 hrs by AAD-7 and FITC-annexin-V staining based flow cytometry (reference value: 18.6%). The class given is functional.
The subject of series [8] is SW-620. The series is described as follows: Growth inhibition of human SW620 cells incubated for 72 hrs by Cell-titer-fluor reagent based assay. The note with it: SW-620, 72 h. The class given is functional. A digest of the protocol: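 SW620 cells, parental, overexpressing β-catenin S33Y, or with Axin-1 knocked down by lentiviral shRNA. Treated with compound or vehicle for 72 h.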

In series [9] the target is T1, AMP-activated protein kinase, AMPK (Homo sapiens) (UniProt P54646+O43741+P54619+Q9UGJ0+Q9Y478+Q13131+Q9UGI9). The series is described as follows: Activation of AMPK in HEK293 cells with Axin-1 knockdown assessed as increase in AMPK phosphorylation at T172 residue at 10 uM incubated for 24 hrs by Western blot analysis. The class given is cell-based.
Series [10] relates to SW-620. The series is described as follows: Induction of apoptosis in human SW620 cells incubated for 48 hrs by AAD-7 and FITC-annexin-V staining based flow cytometry. The class given is functional, cell-based. In a few lines: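 Cells treated with a range of concentrations or DMSO for 48 h. Stained with FITC annexin V/7-AAD and analysed by flow cytometry.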
The subject of series [11] is SW-620. The series is described as follows: Induction of apoptosis in human SW620 cells assessed as early apoptotic cells level at 3 uM incubated for 48 hrs by AAD-7 and FITC-annexin-V staining based flow cytometry (reference value: 18.6%). The class given is functional.
Series [12] addresses Serine/threonine-protein kinase PAK 3 (Homo sapiens) (UniProt O75914). The series is described as follows: Inhibition of PAK3 (unknown origin) at 1000 nM relative to control. A digest of the protocol: as §1
In series [13] the test system is SW-620. Nature of the series: Induction of apoptosis in human SW620 cells assessed as late apoptotic cells level at 10 uM incubated for 48 hrs by AAD-7 and FITC-annexin-V staining based flow cytometry (reference value: 7.6%). The class given is functional.
The target in series [14] is Maternal embryonic leucine zipper kinase (Homo sapiens) (UniProt Q14680). Nature of the series: Inhibition of MELK (unknown origin) at 1000 nM relative to control. A digest of the protocol:
as §1

Series [15] addresses Ribosomal protein S6 kinase alpha-3 (Homo sapiens) (UniProt P51812). The series is described as follows: Inhibition of RPS6KA3 (unknown origin) at 1000 nM relative to control. In a few lines: as §1
The subject of series [16] is SW480. Nature of the series: Growth inhibition of human SW480 cells at 50 uM by Cell-titer-fluor reagent based assay relative to control. The note with it: read-out: GI. The class given is functional.
Series [17] has as its target T1, AMP-activated protein kinase, AMPK (Homo sapiens). Nature of the series: Activation of AMPK in human SW620 cells assessed as increase in AMPK phosphorylation incubated for 24 hrs by Western blot analysis. The class given is cell-based. A digest of the protocol:
(§3)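 SW620 cells in RPMI 1640 with 10% FBS, treated over a concentration range. Lysed in RIPA with protease inhibitors, 20 µL of 2 mg/mL protein run on 7.5% SDS-PAGE, transferred to nitrocellulose, blocked in 5% BSA. Rabbit primaries (Axin-1, ACC, pACC, AMPK, pAMPK at 1:1,000; β-actin 1:2,000) overnight at 4 °C, HRP secondary 1:8000 for 2 h, ECL.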

The subject of series [18] is Mus musculus. Nature of the series: Inhibition of Wnt/beta-Catenin signaling in nude mouse xenografted with human SW620 cells assessed as reduction in Axin-2 mRNA expression at 50 mg/kg, ip QD for 32 consecutive days by RT-PCR analysis. The class given is organism-based. The note with it: in vivo. In a few lines:
(§4)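 Six-week-old nude mice implanted subcutaneously in the right flank with 2×10^6 SW620 cells. Randomized at mean tumor volume 100–200 mm³, n = 6/group. Dosed IP once daily for 32 days at 10 or 50 mg/kg, or vehicle (10% DMSO, 10% Kolliphor, 80% saline). Tumors collected at day 32; Axin-2, MMP-7 and S100A4 expression measured by RT-PCR.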

Series [19] has as its target Protein kinase C theta type (Homo sapiens) (UniProt Q04759). The series is described as follows: Inhibition of PRKCQ (unknown origin) at 1000 nM relative to control. In a few lines: as §1
In series [20] the test system is SW-620. The series is described as follows: Induction of Axin-1 protein expression in human SW620 cells by Western blot analysis. The class given is functional, cell-based. A digest of the protocol:
as §3

For series [21], the system named is Mus musculus. The series is described as follows: Inhibition of Wnt/beta-Catenin signaling in nude mouse xenografted with human SW620 cells assessed as reduction in MMP7 mRNA expression at 50 mg/kg, ip QD for 32 consecutive days by RT-PCR analysis. The class given is organism-based. Particulars: in vivo. A digest of the protocol:
as §4

Series [22] in a line: Half life in C57BL/6J mouse at 5 mg/kg, iv by UPLC-MS analysis. The class given is ADME, organism-based. The note with it: in vivo. A digest of the protocol:
as §2

Series [23] in a line: AUC (0 to infinity) in C57BL/6J mouse at 5 mg/kg, iv by UPLC-MS analysis. The class given is ADME, organism-based. The arrangement: dose 5 mg/kg, route intravenous, time infinity. The note with it: in vivo. In a few lines:
as §2

Each structure is given as a SMILES string. pIC50: −log10 of the molar value. Activity calls are given as the source filed them. The rule behind the calls is not given here.

Maternal embryonic leucine zipper kinase (Homo sapiens), sequence (Q14680 whole entry, looked up): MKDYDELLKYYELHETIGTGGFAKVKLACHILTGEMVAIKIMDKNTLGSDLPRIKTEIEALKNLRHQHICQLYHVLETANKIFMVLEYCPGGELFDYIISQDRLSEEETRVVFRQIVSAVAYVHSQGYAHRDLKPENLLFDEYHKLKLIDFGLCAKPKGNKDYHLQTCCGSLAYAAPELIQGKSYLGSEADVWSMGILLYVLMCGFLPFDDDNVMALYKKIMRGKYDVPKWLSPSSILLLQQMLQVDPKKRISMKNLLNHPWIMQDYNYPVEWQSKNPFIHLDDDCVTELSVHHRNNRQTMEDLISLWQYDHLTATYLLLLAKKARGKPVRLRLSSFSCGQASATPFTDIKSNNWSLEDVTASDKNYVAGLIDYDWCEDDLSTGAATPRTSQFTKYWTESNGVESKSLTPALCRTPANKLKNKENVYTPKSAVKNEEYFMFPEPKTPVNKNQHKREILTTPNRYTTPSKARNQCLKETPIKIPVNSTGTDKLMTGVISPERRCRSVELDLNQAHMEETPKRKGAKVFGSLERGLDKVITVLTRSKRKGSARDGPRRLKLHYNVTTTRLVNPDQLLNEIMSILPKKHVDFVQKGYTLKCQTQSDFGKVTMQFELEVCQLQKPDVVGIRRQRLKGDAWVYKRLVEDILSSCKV
Protein kinase C theta type (Homo sapiens), sequence (Q04759 whole entry, looked up): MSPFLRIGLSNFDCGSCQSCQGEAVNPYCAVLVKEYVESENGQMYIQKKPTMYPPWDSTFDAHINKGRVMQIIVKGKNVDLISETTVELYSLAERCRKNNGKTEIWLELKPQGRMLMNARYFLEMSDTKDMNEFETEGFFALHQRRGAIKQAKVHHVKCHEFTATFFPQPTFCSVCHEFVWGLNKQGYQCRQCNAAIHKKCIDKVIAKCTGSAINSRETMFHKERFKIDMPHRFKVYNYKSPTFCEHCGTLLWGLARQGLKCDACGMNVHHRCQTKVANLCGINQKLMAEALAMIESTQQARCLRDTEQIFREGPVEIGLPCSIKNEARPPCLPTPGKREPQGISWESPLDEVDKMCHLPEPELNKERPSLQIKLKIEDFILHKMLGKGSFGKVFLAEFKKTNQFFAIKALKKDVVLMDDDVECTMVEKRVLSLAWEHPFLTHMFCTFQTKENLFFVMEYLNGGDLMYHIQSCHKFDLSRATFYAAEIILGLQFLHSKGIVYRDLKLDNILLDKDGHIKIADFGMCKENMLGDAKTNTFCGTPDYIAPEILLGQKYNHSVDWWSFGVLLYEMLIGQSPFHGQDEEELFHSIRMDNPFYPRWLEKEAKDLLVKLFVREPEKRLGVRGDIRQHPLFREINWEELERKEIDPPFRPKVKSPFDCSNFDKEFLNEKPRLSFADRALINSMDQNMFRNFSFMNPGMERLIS
Ribosomal protein S6 kinase alpha-3 (Homo sapiens), sequence (P51812 whole entry): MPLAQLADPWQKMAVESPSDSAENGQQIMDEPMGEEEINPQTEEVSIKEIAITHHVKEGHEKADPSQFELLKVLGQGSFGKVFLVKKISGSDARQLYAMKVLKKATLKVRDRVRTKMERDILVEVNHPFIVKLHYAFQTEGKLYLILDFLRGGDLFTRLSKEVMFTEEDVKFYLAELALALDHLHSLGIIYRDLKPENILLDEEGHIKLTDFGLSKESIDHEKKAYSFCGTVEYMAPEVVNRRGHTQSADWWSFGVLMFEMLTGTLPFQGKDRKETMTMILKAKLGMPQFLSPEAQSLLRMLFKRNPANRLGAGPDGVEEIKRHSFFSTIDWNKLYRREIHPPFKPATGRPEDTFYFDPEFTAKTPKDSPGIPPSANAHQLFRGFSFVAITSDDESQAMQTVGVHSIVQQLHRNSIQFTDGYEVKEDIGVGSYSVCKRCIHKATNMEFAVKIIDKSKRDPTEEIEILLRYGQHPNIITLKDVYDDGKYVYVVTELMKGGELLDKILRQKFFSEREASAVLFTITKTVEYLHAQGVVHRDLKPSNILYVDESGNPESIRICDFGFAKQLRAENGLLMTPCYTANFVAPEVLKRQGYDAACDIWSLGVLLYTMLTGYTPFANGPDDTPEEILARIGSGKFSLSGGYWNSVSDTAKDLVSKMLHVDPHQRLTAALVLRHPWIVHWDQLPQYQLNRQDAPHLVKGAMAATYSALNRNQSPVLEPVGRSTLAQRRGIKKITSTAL
Mitogen-activated protein kinase kinase kinase kinase 4 (Homo sapiens), sequence (O95819 2-1239 limits assumed): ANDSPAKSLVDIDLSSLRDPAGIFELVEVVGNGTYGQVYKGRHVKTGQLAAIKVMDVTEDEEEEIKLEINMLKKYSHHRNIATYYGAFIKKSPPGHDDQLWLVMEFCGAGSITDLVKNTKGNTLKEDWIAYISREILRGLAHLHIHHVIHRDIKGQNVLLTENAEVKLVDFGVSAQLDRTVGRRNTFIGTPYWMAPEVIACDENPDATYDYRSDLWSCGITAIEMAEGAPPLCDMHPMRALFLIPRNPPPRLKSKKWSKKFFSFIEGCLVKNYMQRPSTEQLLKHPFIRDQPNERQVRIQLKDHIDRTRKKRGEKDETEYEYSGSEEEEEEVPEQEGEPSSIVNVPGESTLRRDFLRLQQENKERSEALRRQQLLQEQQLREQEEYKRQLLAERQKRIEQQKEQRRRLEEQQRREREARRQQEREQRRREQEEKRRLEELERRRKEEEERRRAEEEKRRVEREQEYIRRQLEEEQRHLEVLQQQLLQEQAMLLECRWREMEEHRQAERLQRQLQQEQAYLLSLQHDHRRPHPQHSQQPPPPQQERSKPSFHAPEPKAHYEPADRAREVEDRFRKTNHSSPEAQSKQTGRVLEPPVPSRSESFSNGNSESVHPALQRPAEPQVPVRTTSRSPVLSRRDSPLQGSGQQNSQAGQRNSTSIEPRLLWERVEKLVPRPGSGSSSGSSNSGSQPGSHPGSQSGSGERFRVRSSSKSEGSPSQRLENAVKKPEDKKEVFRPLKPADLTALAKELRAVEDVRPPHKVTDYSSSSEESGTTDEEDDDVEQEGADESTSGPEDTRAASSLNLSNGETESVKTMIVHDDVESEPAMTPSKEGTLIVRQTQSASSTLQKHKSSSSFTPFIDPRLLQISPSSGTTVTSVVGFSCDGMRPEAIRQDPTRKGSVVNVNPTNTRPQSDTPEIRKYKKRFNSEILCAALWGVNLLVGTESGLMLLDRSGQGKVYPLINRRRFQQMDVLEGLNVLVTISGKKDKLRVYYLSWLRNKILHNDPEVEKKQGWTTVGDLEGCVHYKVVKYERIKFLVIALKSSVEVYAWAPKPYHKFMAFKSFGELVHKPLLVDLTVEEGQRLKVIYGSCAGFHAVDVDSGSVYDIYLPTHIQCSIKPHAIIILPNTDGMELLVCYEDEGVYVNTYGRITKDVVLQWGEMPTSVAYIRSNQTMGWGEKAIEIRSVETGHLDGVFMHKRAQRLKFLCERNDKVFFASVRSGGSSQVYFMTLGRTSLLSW
Serine/threonine-protein kinase PAK 3 (Homo sapiens), sequence (O75914 whole entry, looked up): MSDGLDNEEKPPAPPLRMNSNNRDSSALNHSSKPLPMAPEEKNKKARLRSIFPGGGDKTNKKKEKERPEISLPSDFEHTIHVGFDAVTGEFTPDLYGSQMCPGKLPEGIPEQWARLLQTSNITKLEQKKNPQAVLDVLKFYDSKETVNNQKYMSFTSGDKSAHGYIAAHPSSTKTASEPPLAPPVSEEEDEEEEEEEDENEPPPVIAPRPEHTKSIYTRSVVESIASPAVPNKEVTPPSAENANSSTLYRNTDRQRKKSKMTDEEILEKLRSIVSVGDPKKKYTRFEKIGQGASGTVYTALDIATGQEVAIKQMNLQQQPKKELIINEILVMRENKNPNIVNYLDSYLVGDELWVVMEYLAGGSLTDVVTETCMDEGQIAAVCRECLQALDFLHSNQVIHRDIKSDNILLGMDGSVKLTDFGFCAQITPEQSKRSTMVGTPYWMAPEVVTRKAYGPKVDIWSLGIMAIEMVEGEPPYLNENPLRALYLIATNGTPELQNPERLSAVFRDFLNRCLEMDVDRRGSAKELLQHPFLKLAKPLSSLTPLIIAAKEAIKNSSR

Turning to `Cc1c(C(=O)Nc2ccc3ccccc3n2)cnn1-c1ccccc1Br`, the inhibition result in [1], in series [3], in series [12], in [14] and in series [19] was “Active” in each case. In addition, the pIC50 is 9.71 in [2] and 7.94 in series [8]. Also, the AUC(0-inf) worked out at 13200 ng·h/mL in [4] and 57500 ng·h/mL in series [23]. For the same compound, the time of peak concentration (Tmax) in [5] was 18 min. The Activity entry in [6] was “Non-Toxic”; in series [7], 57.9%; in series [10], “Dose-dependent effect”; in series [11], 35.7%; in series [13] it was 20%; in series [17] it was “Dose-dependent effect”. The Activity result in series [20] was “Dose-dependent effect”. Also, the outcome in series [9] was inactive. The inhibition in [15] is 39%. Besides, the inhibition of growth at 50 µM in series [16] is > 50%. Moreover, the “inhibition (INH)” value in series [18] and in series [21] was “Active” throughout. In addition, the half-life in [22] is 186 min.
